In the M2OR odorant receptor database:

Key:
Conditions in all cases: stereoisomer not certain
OR4CD V133I = system: OR4CD V133I
Outline: (§1)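 Whether a receptor–molecule pair is responsive (active) rests on the original authors' judgment that its measured signal was statistically different from baseline. Pairs without that judgment are non-responsive (inactive). Sources used varied assay methods, commonly transient luciferase assays in mammalian cell lines.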

OR4CF = system: OR4CF
Outline: as §1

OR4CG T76A = system: OR4CG T76A
Outline: as §1

OR4D1 (Homo sapiens) = OR4D1 (Homo sapiens) (UniProt Q15615)
Outline: as §1

OR4D10 (Homo sapiens) = OR4D10 (Homo sapiens) (UniProt Q8NGI6)
Outline: as §1

OR4D11 (Homo sapiens) = OR4D11 (Homo sapiens) (UniProt Q8NGI4)
Outline: as §1

OR4D1 = system: OR4D1
Outline: as §1

OR4D2 (Homo sapiens) = OR4D2 (Homo sapiens) (UniProt P58180)
Outline: as §1

OR4D2 = system: OR4D2
Outline: as §1

OR4D5 (Homo sapiens) = OR4D5 (Homo sapiens) (UniProt Q8NGN0)
Outline: as §1

OR4D6 (Homo sapiens) = OR4D6 (Homo sapiens) (UniProt Q8NGJ1)
Outline: as §1

OR4D6 = system: OR4D6
Outline: as §1

OR4D9 (Homo sapiens) = OR4D9 (Homo sapiens) (UniProt Q8NGE8)
Outline: as §1

OR4E2 (Homo sapiens) = OR4E2 (Homo sapiens) (UniProt Q8NGC2)
Outline: as §1

OR4E2 A119T = system: OR4E2 A119T
Outline: as §1

OR4E2 = system: OR4E2
Outline: as §1

OR4F15 (Homo sapiens) = OR4F15 (Homo sapiens) (UniProt Q8NGB8)
Outline: as §1

OR4F17 (Homo sapiens) = OR4F17 (Homo sapiens) (UniProt Q8NGA8)
Outline: as §1

OR4F21 (Homo sapiens) = OR4F21 (Homo sapiens) (UniProt O95013)
Outline: as §1

OR4E1 (Homo sapiens) = OR4E1 (Homo sapiens) (UniProt P0C645)
Outline: as §1

Measured: odorant receptor agonist call;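 note: active if original authors judged signal statistically different from baseline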

Sequence of OR4D2 (Homo sapiens) (P58180 whole entry): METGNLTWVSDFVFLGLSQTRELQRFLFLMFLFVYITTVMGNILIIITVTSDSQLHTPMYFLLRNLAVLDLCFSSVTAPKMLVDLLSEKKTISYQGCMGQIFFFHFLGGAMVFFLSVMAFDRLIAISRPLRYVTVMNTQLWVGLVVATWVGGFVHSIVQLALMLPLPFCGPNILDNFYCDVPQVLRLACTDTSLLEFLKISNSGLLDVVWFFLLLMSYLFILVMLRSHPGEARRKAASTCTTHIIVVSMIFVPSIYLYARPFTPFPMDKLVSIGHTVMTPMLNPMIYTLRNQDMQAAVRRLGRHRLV
Sequence of OR4D10 (Homo sapiens) (Q8NGI6 whole entry): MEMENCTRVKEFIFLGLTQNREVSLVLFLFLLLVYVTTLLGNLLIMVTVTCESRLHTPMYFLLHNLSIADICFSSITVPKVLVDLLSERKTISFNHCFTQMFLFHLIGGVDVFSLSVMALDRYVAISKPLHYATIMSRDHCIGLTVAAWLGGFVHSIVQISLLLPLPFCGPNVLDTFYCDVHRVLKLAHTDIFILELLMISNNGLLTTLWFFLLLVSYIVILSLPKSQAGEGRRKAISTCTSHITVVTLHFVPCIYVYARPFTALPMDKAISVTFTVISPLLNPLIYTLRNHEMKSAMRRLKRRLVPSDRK
Sequence of OR4D5 (Homo sapiens) (Q8NGN0 whole entry): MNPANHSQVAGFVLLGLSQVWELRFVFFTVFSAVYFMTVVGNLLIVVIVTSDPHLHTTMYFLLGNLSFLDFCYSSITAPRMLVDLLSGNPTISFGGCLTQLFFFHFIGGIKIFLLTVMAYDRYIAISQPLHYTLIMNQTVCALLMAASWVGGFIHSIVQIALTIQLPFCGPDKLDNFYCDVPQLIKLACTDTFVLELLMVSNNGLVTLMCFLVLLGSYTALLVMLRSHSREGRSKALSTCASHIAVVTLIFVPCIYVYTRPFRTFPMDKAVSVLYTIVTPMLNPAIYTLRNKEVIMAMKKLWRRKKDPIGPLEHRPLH
Sequence of OR4F15 (Homo sapiens) (Q8NGB8 whole entry): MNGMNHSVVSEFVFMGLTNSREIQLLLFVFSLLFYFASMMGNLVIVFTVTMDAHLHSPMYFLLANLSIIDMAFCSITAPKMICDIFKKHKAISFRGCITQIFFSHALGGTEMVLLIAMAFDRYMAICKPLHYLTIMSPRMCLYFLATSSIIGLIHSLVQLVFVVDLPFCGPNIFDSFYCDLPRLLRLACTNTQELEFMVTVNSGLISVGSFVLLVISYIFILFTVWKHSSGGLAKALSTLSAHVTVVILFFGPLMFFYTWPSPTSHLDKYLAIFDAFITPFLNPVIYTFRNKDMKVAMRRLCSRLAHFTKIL
Sequence of OR4E2 (Homo sapiens) (Q8NGC2 whole entry): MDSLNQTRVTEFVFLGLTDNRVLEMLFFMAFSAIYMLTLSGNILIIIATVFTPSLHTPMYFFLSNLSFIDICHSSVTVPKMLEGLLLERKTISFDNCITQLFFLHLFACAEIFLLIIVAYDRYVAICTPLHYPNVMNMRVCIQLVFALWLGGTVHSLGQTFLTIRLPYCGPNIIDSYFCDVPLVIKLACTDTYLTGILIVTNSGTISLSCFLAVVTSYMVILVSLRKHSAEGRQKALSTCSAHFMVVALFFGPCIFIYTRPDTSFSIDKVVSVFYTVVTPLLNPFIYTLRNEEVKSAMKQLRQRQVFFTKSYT
Sequence of OR4D9 (Homo sapiens) (Q8NGE8 whole entry): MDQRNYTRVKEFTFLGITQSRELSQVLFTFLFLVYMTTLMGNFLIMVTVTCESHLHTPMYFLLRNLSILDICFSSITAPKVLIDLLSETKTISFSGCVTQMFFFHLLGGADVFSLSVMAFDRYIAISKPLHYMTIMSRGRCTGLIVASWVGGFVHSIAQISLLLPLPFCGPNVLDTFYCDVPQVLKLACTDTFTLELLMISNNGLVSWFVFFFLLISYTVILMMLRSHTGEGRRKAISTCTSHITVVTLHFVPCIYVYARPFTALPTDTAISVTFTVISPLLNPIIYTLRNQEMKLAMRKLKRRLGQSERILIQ
Sequence of OR4F21 (Homo sapiens) (O95013 whole entry): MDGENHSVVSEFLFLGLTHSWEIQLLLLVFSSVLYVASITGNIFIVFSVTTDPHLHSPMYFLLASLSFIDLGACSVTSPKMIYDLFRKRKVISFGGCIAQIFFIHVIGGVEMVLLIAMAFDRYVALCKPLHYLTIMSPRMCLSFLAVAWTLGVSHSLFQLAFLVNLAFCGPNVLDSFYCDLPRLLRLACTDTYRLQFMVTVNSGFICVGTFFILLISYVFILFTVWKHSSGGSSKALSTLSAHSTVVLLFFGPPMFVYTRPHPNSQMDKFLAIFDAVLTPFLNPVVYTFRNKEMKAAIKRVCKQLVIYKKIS
Sequence of OR4D1 (Homo sapiens) (Q15615 whole entry): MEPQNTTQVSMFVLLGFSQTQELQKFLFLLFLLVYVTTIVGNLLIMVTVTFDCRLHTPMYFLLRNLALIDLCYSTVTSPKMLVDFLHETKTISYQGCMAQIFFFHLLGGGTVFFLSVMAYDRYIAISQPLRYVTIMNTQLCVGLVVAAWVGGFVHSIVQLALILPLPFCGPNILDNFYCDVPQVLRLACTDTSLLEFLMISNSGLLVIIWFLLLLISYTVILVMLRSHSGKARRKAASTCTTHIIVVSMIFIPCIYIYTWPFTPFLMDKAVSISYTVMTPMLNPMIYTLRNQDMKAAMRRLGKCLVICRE
Sequence of OR4F17 (Homo sapiens) (Q8NGA8 whole entry): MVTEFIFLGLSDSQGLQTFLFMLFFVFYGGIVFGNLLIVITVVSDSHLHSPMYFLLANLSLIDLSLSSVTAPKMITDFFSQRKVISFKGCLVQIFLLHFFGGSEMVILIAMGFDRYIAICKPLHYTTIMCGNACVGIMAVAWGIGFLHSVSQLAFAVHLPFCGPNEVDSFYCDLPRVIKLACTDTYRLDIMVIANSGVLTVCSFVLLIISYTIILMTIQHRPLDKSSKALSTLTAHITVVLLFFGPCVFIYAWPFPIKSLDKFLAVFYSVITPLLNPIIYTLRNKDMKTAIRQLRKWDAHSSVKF
Sequence of OR4D6 (Homo sapiens) (Q8NGJ1 whole entry): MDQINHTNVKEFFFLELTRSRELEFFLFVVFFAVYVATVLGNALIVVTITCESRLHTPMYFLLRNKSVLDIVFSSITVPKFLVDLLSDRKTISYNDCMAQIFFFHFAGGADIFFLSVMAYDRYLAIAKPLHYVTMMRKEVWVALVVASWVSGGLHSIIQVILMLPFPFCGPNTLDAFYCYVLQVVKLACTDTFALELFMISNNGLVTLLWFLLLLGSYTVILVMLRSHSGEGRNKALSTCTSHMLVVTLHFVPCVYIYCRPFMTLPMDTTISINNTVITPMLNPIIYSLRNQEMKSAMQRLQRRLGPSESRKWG
Sequence of OR4D11 (Homo sapiens) (Q8NGI4 whole entry): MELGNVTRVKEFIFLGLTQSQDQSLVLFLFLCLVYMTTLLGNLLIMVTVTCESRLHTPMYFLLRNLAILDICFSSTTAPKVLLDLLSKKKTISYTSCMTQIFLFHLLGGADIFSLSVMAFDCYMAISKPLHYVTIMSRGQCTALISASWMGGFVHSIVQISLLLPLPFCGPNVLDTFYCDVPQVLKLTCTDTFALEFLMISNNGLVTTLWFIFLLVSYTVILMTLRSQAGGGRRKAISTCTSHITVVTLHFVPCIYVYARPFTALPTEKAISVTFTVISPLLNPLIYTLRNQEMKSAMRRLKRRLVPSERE
Sequence of OR4E1 (Homo sapiens) (P0C645 whole entry): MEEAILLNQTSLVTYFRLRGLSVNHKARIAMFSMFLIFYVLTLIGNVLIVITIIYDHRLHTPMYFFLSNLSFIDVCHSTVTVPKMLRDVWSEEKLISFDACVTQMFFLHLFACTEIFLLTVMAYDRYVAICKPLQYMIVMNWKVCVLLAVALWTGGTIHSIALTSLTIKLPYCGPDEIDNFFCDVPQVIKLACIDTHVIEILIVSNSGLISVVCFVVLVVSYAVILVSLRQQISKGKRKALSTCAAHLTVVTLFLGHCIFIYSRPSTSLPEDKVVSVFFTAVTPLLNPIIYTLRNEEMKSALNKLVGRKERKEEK
Sequence of OR4CD V133I (as listed by the source, stated change not applied): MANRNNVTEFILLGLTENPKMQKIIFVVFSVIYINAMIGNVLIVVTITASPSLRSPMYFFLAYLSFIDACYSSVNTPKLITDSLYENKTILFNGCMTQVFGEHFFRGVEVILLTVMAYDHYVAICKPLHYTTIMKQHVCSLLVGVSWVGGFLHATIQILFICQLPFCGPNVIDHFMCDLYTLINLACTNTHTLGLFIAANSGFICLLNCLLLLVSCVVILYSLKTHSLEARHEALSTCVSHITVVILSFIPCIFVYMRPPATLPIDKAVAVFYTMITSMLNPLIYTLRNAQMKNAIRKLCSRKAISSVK
Sequence of OR4E2 A119T (as listed by the source, stated change not applied): as the sequence (Q8NGC2 whole entry) above, with V118M, A119T, Q234R counted along it
Sequence of OR4D1 (as listed by the source): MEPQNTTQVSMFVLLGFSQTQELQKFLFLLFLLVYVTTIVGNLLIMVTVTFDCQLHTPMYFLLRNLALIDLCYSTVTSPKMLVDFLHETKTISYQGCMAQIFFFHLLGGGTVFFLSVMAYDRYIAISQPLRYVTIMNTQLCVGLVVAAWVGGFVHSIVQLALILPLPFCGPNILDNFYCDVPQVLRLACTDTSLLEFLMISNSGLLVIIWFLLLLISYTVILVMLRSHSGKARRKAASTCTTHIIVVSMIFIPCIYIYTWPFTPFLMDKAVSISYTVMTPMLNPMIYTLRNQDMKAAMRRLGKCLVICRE
Sequence of OR4E2 (as listed by the source): as the sequence (Q8NGC2 whole entry) above, with V118M, Q234R counted along it
Sequence of OR4CF (as listed by the source): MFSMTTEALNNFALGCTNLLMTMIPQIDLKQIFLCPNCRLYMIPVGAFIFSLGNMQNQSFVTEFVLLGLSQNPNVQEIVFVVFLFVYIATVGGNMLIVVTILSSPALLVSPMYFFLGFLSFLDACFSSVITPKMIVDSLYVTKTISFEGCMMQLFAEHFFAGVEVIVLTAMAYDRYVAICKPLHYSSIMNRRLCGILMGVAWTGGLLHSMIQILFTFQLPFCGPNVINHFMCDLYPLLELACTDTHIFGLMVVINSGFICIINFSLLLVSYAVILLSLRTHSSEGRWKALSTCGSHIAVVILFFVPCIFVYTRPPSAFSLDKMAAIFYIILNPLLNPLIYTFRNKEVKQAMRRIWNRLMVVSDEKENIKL

C=CCOC(=O)Cc1ccccc1
inactive: OR4CD V133I | OR4CF | OR4CG T76A | OR4D1 (Homo sapiens) | OR4D10 (Homo sapiens) | OR4D11 (Homo sapiens) | OR4D1 | OR4D2 (Homo sapiens) | OR4D2 | OR4D5 (Homo sapiens) | OR4D6 (Homo sapiens) | OR4D6 | OR4D9 (Homo sapiens) | OR4E2 (Homo sapiens) | OR4E2 A119T | OR4E2 | OR4F15 (Homo sapiens) | OR4F17 (Homo sapiens) | OR4F21 (Homo sapiens)

Cc1c([N+](=O)[O-])c(C)c([N+](=O)[O-])c(C(C)(C)C)c1[N+](=O)[O-]
inactive: OR4D1 (Homo sapiens) | OR4D10 (Homo sapiens) | OR4D11 (Homo sapiens) | OR4D2 (Homo sapiens) | OR4D5 (Homo sapiens) | OR4D6 (Homo sapiens) | OR4D9 (Homo sapiens) | OR4E1 (Homo sapiens) | OR4E2 (Homo sapiens) | OR4F15 (Homo sapiens) | OR4F17 (Homo sapiens) | OR4F21 (Homo sapiens)
